Activity calls are given as the source filed them.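 How the source made its calls: active means viability loss with fitted half-maximal concentration at most ten times the top valid dose; inconclusive means flat fit with 30 to 70% inhibition, or poor fit; inactive means the rest, including rising signal.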

System in one experiment: not listed separately
As to the kind of experiment: SK-MEL-5 parental cell viability loss, dose response, orthogonal assay for MITF inhibitor project, CellTiter-Glo luminescence, dry powder samples (AID 540347). The settings on record: SK-MEL-5 viability, CellTiter-Glo ATP luminescence, 24 h; at 35 µM (top of the series). An outline of the steps:
(§1)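 Assay system: SK-MEL-5 melanoma cell line / Compound: Multiple-concentration series, compounds delivered by pin transfer / Schedule: 24 h compound exposure 37 °C, 5 min RT readout / Measured by: CellTiter-Glo luminescence measuring cellular ATP / Measure: cell viability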
On to `Cc1ccc(C(O)(c2ccc(C)c(C)c2)C2CN3CCC2CC3)cc1C` (stereo not given), for which the activity change, negative = inhibition was -2.1% (inactive).

On to `Cc1ccc(C(C)C)c(OCc2nn(CC(=O)c3ccc(Cl)cc3)c3[n+]2CCCCC3)c1`, for which the activity change, negative = inhibition is -4.44% (inactive). On the same count and under the same terms, in the case of `COc1cc(/C=N/NC(N)=O)c(Br)cc1OCC(=O)Nc1ccccc1C` it was -15.2% (inactive); in that of `O=C(Nc1ccc(-c2nc3ncccc3o2)cc1)c1ccc([N+](=O)[O-])o1`, 6.95% (inactive). Still for that read-out and setting: the result for `Cc1oc(-c2ccc(Cl)cc2)nc1CN1CCC(C(=O)NCCCN2CCCC(C)C2)CC1` (stereo not given) reads -12.1% (inactive). Regarding `CC1CCCCC1NC(=O)/C(C#N)=C/C=C/c1ccccc1[N+](=O)[O-]` (stereo not given), the activity change, negative = inhibition is 9.93% (inactive). For the molecule `CCN(CC)CCNC(=O)c1c(C)n(-c2ccccc2)c2cc(Br)c(OC)cc12`, the activity change, negative = inhibition was -13.7% (inactive).

Turning to `Cc1ccc(C(=O)N/N=C/c2ccc([N+](=O)[O-])s2)cc1`, the activity change, negative = inhibition was -12.1% (inactive). Consider `CC1CCN(CC(CS(=O)(=O)c2ccc([N+](=O)[O-])cc2)N2CCC(C)CC2)CC1` (stereo not given), for which the activity change, negative = inhibition is 3.72% (inactive).

A further experiment relates to SK-MEL-5 viability, CellTiter-Glo ATP luminescence, 24 h. The experiment is described as above.
Conditions: not given
An outline of the steps:
as §1
Regarding `CC1(C)CC(NC(=O)c2ccc(Cl)c(S(=O)(=O)N(Cc3ccccc3)c3ccccc3)c2)CC(C)(C)N1`, the half-inhibitory concentration (IC50) is 29.2 µM. Still for that read-out and setting: the result for `CC1=NNC(=O)/C1=C\c1cn(-c2ccccc2)nc1-c1ccc(F)cc1` reads 25.4 µM; that for `CCN1CCCC1CNC(=O)c1ccc2c(c1)NC(=O)/C(=C\c1ccc(C)cc1)S2` (stereo not given), 29.1 µM. On to `C=CCNC1=C(Cl)C(=O)c2ccccc2C1=O`, for which the IC50 is 14.3 µM.

Consider `COc1ccc(S(=O)(=O)N(C(C)=O)c2ccc(OC(C)=O)c3ccccc23)cc1[N+](=O)[O-]`, for which the IC50 is 6.58 µM.

For the molecule `Cc1cc(C(C)(C)C)cc(C)c1Cn1c2[n+](c3ccc(C(F)(F)F)cc31)CCCCC2`, the IC50 was 27.1 µM. For `Cc1[nH]c2ccccc2c1C(=O)CCl`, the IC50 was 27.7 µM. As for `CC(C)C(CCNC1CCN(C)CC1)c1ccc(Cl)cc1` (stereo not given), the IC50 is 36.5 µM. On the same count and under the same terms, in the case of `O=C(COc1ccccc1)N/N=C/c1ccc([N+](=O)[O-])o1` it was 35.5 µM; in that of `CN(C)CCCNC(=O)/C(=C\c1ccc(-c2ccc(Br)cc2)o1)NC(=O)c1ccccc1`, 32 µM. On to `CCN1c2ccccc2NC2N=C(OC)C(c3ccccc3)C21` (stereo not given), for which the concentration for half-maximal inhibition (IC50) was 4.78 µM. Take `O=c1c(Cl)c2oc3ccccc3nc-2c2ccccc12`: the IC50 was 24.7 µM. On to `N=c1n(CCN2CCCC2)c2ccccc2n1CC(O)c1ccc(Cl)c(Cl)c1` (stereo not given), for which the IC50 is 30.5 µM. Regarding `Cc1nc2ccccc2n1/N=C/c1ccc([N+](=O)[O-])s1`, the IC50 was 9.51 µM. With `CCN1CCN(C2=C(NS(=O)(=O)c3ccc(Br)cc3)C(=O)c3ccccc3C2=O)CC1`, the IC50 is 33.5 µM. Still for that read-out and setting: in the case of `COc1cc2c(cc1OC)C(c1ccccc1)N(C(=O)CCl)CC2` (stereo not given) it was 28.4 µM.

As usually defined, the IC50 is the concentration needed to halve the response being measured.
